Assay outcomes (PubChem)
Compounds with a hit are over-represented: about 3% of the library has one in this group of screens.
ABHD5 PLIN5 PPI – inhibitors of human ABHD5-perilipin-5 interaction; Q00G26+Q8WTS1; Split G. princeps luciferase complementation, luminescence, 4 h; inhibition, % at 4 µM; 0.78% of 360,000 active;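 active = inhibition above the mean inhibition across every tested compound plus 3 SD, cut at about 22% in these data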;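 also: 0% = DMSO only wells and the 100% control is not disclosed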
Target sequence (Q00G26 whole entry, looked up): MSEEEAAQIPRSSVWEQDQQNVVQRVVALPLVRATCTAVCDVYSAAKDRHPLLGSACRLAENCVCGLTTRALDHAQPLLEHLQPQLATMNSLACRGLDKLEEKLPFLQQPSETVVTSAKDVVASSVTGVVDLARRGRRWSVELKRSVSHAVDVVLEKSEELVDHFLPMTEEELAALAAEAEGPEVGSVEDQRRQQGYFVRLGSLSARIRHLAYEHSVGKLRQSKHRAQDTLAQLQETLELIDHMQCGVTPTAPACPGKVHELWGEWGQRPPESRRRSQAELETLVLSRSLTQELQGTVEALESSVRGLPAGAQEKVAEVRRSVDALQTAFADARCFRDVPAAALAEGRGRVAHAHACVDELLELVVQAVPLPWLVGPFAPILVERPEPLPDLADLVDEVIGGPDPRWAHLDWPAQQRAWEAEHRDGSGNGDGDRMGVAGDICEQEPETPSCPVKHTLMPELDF
Target sequence (Q8WTS1 whole entry, looked up): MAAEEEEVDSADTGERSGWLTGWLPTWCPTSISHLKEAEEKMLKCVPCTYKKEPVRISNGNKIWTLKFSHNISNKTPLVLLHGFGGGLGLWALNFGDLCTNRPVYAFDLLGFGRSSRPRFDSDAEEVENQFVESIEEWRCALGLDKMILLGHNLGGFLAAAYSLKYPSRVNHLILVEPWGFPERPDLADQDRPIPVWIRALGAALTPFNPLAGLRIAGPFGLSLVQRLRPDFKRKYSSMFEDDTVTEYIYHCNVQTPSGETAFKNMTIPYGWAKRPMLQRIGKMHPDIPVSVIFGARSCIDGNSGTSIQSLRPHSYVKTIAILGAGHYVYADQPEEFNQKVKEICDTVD
MC4R antagonist – blocks human MC4R cAMP signaling; 0.48% of 360,000 active; inhibition, % at 6.5 µM; P32245; MC4R-expressing cells, MTII-stimulated cAMP, LANCE TR-FRET; AID 540295;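 active = inhibition above its plate's cutoff, the mean of tested wells on that plate plus 3 SD, cut at about 29% in these data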;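 also: 0% = Melanotan II alone and 100% = Melanotan II plus saturating MCL0020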
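Material: human MC4R-expressing U2OS cells. Probe or stimulus: Melanotan II challenge. Dosing: 6.5 µM single dose. Times: 30-min compound, 1-h challenge, 1-h detection, room temperature. Technique: TR-FRET with Eu-cAMP and labeled anti-cAMP, 671 nm. Replication: singlicate.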
Beta2AR agonist – agonists of human beta-2 adrenergic receptor inducing internalization; P07550; Am2.2-beta2AR cells, FAP receptor internalization, flow cytometry; response, % (test concentration not listed); 0.43% of 340,000 active;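 active = response above a set limit, near 3 SD of response in nonfluorescent compounds, cut at about 42% in these data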
PfG6PD inh – PfG6PD (Plasmodium falciparum) enzyme inhibition. PfGluPho enzyme, NADPH resazurin-diaphorase fluorescence. inhibition, % at 20 µM. 0.78% of 350,000 active;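 active = inhibition reaching at least a set limit at 20 µM in the primary screen, cut at about 59% in these data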;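 also: 0% = DMSO wells with substrate and 100% = DMSO wells lacking glucose-6-phosphate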
MC4R barr agon – activates human MC4R beta-arrestin recruitment; 0.98% of 360,000 active; AID 540308; activation, % at 8.9 µM; P32245; U2OS MC4R beta-arrestin complementation, luminescence; percent of melanotan II response, DMSO zero;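 active = activation above a per-plate cutoff, the mean activation of sample wells on that plate plus 3 SD, cut at about 8% in these data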
B2AR ag CP1 – activates human beta-2 adrenergic receptor | Am2.2-beta2AR cells, FAP surface receptor, flow cytometry; hits give low values | percent response (surface receptor), % at 10 µM | 25% of 1,100 active | AID 540358 | shares compounds with Beta2AR agonist;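 active = surface receptor percent response at or below 58%, roughly 3 SD from nonfluorescent compounds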
B2AR FAP counter – flagged in Am2.2 fluorescence counterscreen for beta-2AR agonists; shares compounds with Beta2AR agonist; AID 588765; Am2.2 cells, FAP fluorogen flow cytometry; hits give low values; 1,100 tested, under 10 active; calls only at 10 µM;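 active = percent response below a set limit in fluorescence channel 1 and below 50% in channel 8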
* marks the source's active call; other numbers are inactive results; i = inactive; nt = not tested or not shown; ! = a repeat was not active.

SMILES	ABHD5 PLIN5 PPI	MC4R antagonist	Beta2AR agonist	PfG6PD inh	MC4R barr agon	B2AR ag CP1	B2AR FAP counter
O=C(NCCN1CCN(S(=O)(=O)c2ccccc2)CC1)C(=O)Nc1ccc(F)cc1	2	6	1	-10	-1	nt	nt
CCOC(=O)c1ccc(NC(=O)COc2ccc(S(=O)(=O)N3CCCC3)cc2)cc1	0	3	98*	5	0	21*	i
NC(=O)c1ccc(NC(=O)c2cccc3c2OCCCO3)cc1	-2	-1	-2	3	-2	nt	nt
c1ccc(-c2nnc(SCc3nc4ccccc4[nH]3)n2Cc2ccco2)cc1	7	-3	-12	23	-3	138	i
C#CCN(C[C@@H]1[C@@H](OC(=O)NCc2ccco2)[C@@H](OC(=O)NCc2ccco2)Cn2c(=O)n(CCCCCC)c(=O)n21)S(=O)(=O)c1ccc(C)cc1	0	3	nt	15	2	nt	nt
CCCCn1c(N)c(N(CC)C(=O)c2ccc3c(c2)S(=O)(=O)c2ccccc2C3=O)c(=O)[nH]c1=O	0	6	55*	-1	-2	112	i
COc1ccc(S(=O)(=O)N2CCCCCC2)cc1C(=O)N(C)Cc1ccc(OC)c(OC)c1OC	5	5	51*	-4	-1	108	i
CCSc1nc2ccccc2n1C(=O)c1ccc(S(=O)(=O)N2CCCCCC2)cc1	4	0	53*	-26	1	57*	i
CC(=O)Nc1ccc(S(=O)(=O)NCCc2csc(-c3cccnc3)n2)cc1	-4	1	83*	3	-2	13*	i
CC(=O)Nc1cccc(NC(=O)c2cc3ccccc3o2)c1	3	9	-4	-3	1	nt	nt
COc1ccnc(Oc2ccc(F)cc2)c1C(=O)N/C=N/OCc1ccccc1	-8	17	-1	-8	0	nt	nt
COc1ccc(C(=O)NCC(=O)OCC(=O)Nc2cc(OC)ccc2OC)cc1	-7	-1	64*	-18	3	102	i
CCC(=O)NC(c1ccccc1OC)c1ccc2cccnc2c1O (centres undefined)	3	11	2	-10	3	nt	nt
CCOc1cc(C(=S)N2CCOCC2)ccc1OS(=O)(=O)c1ccccc1[N+](=O)[O-]	3	13	6	-3	1	87	i
CCN1CCN(c2nc3sc4c(c3c(=O)n2-c2ccc(OC)cc2)CCCCC4)CC1	1	-2	-33	-6	0	nt	nt
[O-][n+]1cccc2c(Br)cc(Br)c(O)c21	-17	-6	1	52	-4	nt	nt
Cc1onc(-c2ccccc2)c1C(=O)Nc1sc2c(c1C(N)=O)CCC2	-5	-1	-11	13	-2	nt	nt
Cc1nonc1-c1csc(N)n1	2	5	2	0	0	nt	nt
CC(=O)c1cccc(CN2CCN(CC(C)C)C(CCO)C2)c1 (centres undefined)	-1	-1	0	-12	-2	nt	nt
CC(C)Oc1cccc(C(=O)Nc2ccc(NC(=O)c3ccco3)cc2)c1	0	-4	-10	-12	1	148	i
CCOC(=O)N1CCN(S(=O)(=O)c2c[nH]c(C(=O)OC)c2)CC1	-2	7	-29	0	0	nt	nt
Cc1cc(/C=C(\C#N)C(=O)Nc2ccccc2)c(C)n1-c1cccnc1	3	13	-6	2	-1	nt	nt
C/C(=N\N=C(/N)SC1CC(=O)N(c2ccccc2)C1=O)c1cccs1 (centres undefined)	-5	5	0	-16	0	nt	nt
Cc1ccc(Cn2c(=N)n(CC(=O)c3ccccc3)c3ccccc32)cc1	6	0	58*	28	4	86	i
CCOC(=O)c1c(C)n(C)c2ccc(OCC(O)CN3CCN(C)CC3)cc12 (centres undefined)	4	4	-9	-8	1	nt	nt
SMILES	ABHD5 PLIN5 PPI	MC4R antagonist	Beta2AR agonist	PfG6PD inh	MC4R barr agon	B2AR ag CP1	B2AR FAP counter
C#CCNC(=O)C1=C[C@H](C)[C@@H](CCCO)[C@H](OCC)O1	9	8	4	-2	-2	nt	nt
O=C(Nc1ccc2nn(-c3ccccc3)nc2c1)c1ccc2c(c1)OCCO2	2	4	-7	13	4	nt	nt
CCOC(=O)C1=C(C)OC(=Cc2ccccc2)C1=O	0	0	nt	3	-3	nt	nt
COC(=O)[C@]12CCCCC=C1N(CCC1=CCCCC1)C(=O)[C@H](CC(=O)NCc1cccc(C(F)(F)F)c1)C2	-10	nt	nt	nt	nt	nt	nt
Cc1ccc(-c2nc(NC(=O)c3cc(C(C)(C)C)nn3C)sc2C)cc1Cl	-8	21	10	10	0	97	i
COc1cccc(CNS(=O)(=O)c2cc3c(cc2Cl)NC(=O)CO3)c1	6	14	1	5	-1	nt	nt
COc1ccccc1CNC(=O)CCn1c(=O)[nH]c2ccsc2c1=O	5	9	2	6	1	54*!	i
N#CC1=C(N)OC2=C(CCc3ccccc32)C1c1ccccc1 (centres undefined)	-5	-14	43*	7	0	28*	i
CS(=O)(=O)c1ccc2nc(NC(=O)c3cc([N+](=O)[O-])cc([N+](=O)[O-])c3)sc2c1	7	6	-1	1	-1	nt	nt
CCCCn1c(N)c(N(CCOC)C(=O)C(C)N2C(=O)c3ccccc3C2=O)c(=O)[nH]c1=O (centres undefined)	8	-4	4	-6	-3	nt	nt
N#Cc1ccc(OCC(=O)N2CCCC2=O)cc1	9	0	-5	13	0	nt	nt
COCc1nnc(NC(=O)C(C)C)s1	-10	0	53*	-6	-2	95	i
O=S(=O)(c1ccccc1)N1CCN(c2nc(-c3cccnc3)nc3ccccc23)CC1	5	11	21	-14	3	nt	nt
COc1ccc(CCNCC(O)c2ccccc2)cc1 (centres undefined)	-7	2	-1	14	2	96	i
O=C(Nc1ccc(N2CCCC2)cc1)c1cc(Cl)ccc1Cl	0	3	73*	24	-1	97	i
Cc1cc(N2CCN(C)CC2)ccc1NC(=O)c1cccc(S(=O)(=O)N2CCc3ccccc3C2)c1	16	10	42*	0	1	82	i
O=C(CCC1CCCN(C(=O)c2cccc(F)c2)C1)N1CCN(c2ccccn2)CC1 (centres undefined)	6	2	-9	3	-2	nt	nt
COc1ccc(Cc2nnc3sc(SCC(=O)Nc4ccccc4)nn3c2=O)cc1OC	6	4	-2	12	-4	nt	nt
CN(C(=O)c1ccc(NC(=O)Cc2cccc(NC(=O)C3CCN(C(=O)C4CCCC4)CC3)c2)cc1)C1CCCC1	7	-2	47*	-3	-1	82	i
